Calls of active or inactive are those of the source. The calls are words filed in the database; no cut-off is given here.
Columns and labels:
[1] = molecular target: T1, D(2) dopamine receptor (Bos taurus, UniProt P20288); assay: Inhibitory activity against dopamine receptor D2 in calf corpus striatum using [3H]spiperone as radioligand; type: tissue-based
Procedure, shortened: (§1)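 Displacement of [3H]spiperone binding in calf corpus striatum membranes; some values given as percent displacement at 1000 nM.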

[2] = molecular target: T2, D(2) dopamine receptor (Rattus norvegicus, UniProt P61169); assay: (§2) Inhibitory activity against dopamine receptor D2 in rat corpus striatum using [3H]apomorphine as radioligand; type: tissue-based
T2 sequence (P61169 whole entry): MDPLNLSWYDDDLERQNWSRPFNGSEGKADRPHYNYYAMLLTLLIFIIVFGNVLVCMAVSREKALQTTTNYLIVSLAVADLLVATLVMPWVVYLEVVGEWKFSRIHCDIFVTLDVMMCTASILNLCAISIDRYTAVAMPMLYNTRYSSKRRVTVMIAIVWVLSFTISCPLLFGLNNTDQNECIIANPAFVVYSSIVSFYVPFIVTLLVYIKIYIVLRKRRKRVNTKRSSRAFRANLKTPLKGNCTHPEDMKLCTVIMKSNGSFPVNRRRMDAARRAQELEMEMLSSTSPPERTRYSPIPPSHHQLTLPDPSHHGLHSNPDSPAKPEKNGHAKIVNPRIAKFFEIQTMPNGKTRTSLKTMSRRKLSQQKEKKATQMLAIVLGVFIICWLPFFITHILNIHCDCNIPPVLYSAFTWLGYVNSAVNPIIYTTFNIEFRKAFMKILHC
Procedure, shortened: (§3)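 Displacement of [3H]apomorphine binding in rat corpus striatum membranes; some values given as percent displacement at 1000 nM.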

[3] = test system: Rattus norvegicus; assay: Inhibition of serum prolactin concentration in rats when 5 mg/Kg was administered intraperitoneally; type: functional
Procedure, shortened: (§4)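 Prolactin in serum of nonreserpinized male rats (Clemens method) after 5 mg/kg ip. Values are mean ± SE for 6-10 rats; significance versus control at P<0.05.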

[4] = test system: Rattus norvegicus; assay: Effect on 3,4-Dihydroxyphenylacetic acid concentration in whole rat brain when 10 mg/Kg was administered intraperitoneally; type: functional
Procedure, shortened: (§5)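 Rats dosed 10 mg/kg ip. Whole-brain dopamine, DOPAC and HVA measured by liquid chromatography with electrochemical detection, expressed as nmol/g and as % change from a control group. Mean ± SE, five rats per group; significance at P<0.05.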

[5] = test system: Rattus norvegicus; assay: Effect on serum corticosterone level […] when 10 mg/Kg was administered intraperitoneally; type: functional
Procedure, shortened: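 Rats dosed 10 mg/kg ip. Serum corticosterone determined spectrofluorometrically (Solem and Brinck-Johnsen method), reported as µg/100 mL versus a vehicle group and as % change from control. Mean ± SE, five rats per group; significance P<0.05.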

[6] = test system: Rattus norvegicus; assay: Reduction of serum prolactin concentration in rats, 5 mg/Kg administered intraperitoneally; type: functional; procedure, shortened: as §4
[7] = test system: Rattus norvegicus; assay: Effect on dopamine concentration in whole rat brain when 10 mg/Kg was administered intraperitoneally; type: functional; procedure, shortened: as §5
[8] = test system: Rattus norvegicus; assay: (§6) Effect on homovanillic acid concentration in whole rat brain when 10 mg/Kg was administered intraperitoneally; type: functional; procedure, shortened: as §5
[9] = test system: Rattus norvegicus; assay: as §6
[10] = test system: Rattus norvegicus; assay: Inhibition of serum prolactin concentration in rats when 5 mg/Kg was administered intraperitoneally; NS means not significant; type: functional, organism-based; procedure, shortened: as §4
[11] = test system: Rattus norvegicus; assay: Dopa accumulation in GBL-treated rats after the administration at a dose of 0.3 mg/Kg; type: functional
Procedure, shortened: (§7)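 Male rats given compound ip; γ-butyrolactone 500 mg/kg ip 10 min later, then decarboxylase inhibitor NSD 1015 100 mg/kg ip 5 min after GBL and 40 min before sacrifice. Striatal dopa accumulation measured by LC with electrochemical detection; Roth autoreceptor paradigm. Values are mean ± SE, five rats per group; one control group received no GBL.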

[12] = test system: Rattus norvegicus; assay: Dopa accumulation in GBL-treated rats after the administration at a dose of 1.0 mg/Kg; type: functional; procedure, shortened: as §7
[13] = test system: Rattus norvegicus; assay: Dopa accumulation in GBL-treated rats after the administration at a dose of 10 mg/Kg; type: functional; procedure, shortened: as §7
[14] = test system: Rattus norvegicus; assay: Dopa accumulation in GBL-treated rats after the administration at a dose of 3 mg/Kg; type: functional; procedure, shortened: as §7
[15] = species: Rattus norvegicus; assay: Dopa accumulation in GBL-treated rats in the absence of the compound; type: functional; procedure, shortened: as §7
[16] = test system: Rattus norvegicus; assay: Effect on dopamine concentration in whole rat brain when 10 mg/Kg 10 mg/kg was administered intraperitoneally; type: functional; conditions: route intraperitoneal; procedure, shortened: as §5
[17] = molecular target: T1, D(2) dopamine receptor; assay: (§8) Inhibitory activity against Dopamine receptor D2 in calf corpus striatum using [3H]spiperone as radioligand; type: tissue-based; procedure, shortened: as §1
[18] = molecular target: T2, D(2) dopamine receptor; assay: Inhibitory activity against Dopamine receptor D2 in rat corpus striatum using [3H]Apomorphine as radioligand; type: tissue-based; procedure, shortened: as §3
[19] = test system: Rattus norvegicus; assay: Inhibition of serum prolactin concentration in rats when 5 mg/kg was administered intraperitoneally; type: functional; conditions: ip, route intraperitoneal; procedure, shortened: as §4
[20] = molecular target: D(2) dopamine receptor (Bos taurus) (UniProt P20288); assay: Inhibitory activity against dopamine receptor D2 in calf corpus striatum using [3H]-Spiperone as radioligand; type: tissue-based; procedure, shortened: as §1
Chain of D(2) dopamine receptor (Bos taurus) (P20288 whole entry): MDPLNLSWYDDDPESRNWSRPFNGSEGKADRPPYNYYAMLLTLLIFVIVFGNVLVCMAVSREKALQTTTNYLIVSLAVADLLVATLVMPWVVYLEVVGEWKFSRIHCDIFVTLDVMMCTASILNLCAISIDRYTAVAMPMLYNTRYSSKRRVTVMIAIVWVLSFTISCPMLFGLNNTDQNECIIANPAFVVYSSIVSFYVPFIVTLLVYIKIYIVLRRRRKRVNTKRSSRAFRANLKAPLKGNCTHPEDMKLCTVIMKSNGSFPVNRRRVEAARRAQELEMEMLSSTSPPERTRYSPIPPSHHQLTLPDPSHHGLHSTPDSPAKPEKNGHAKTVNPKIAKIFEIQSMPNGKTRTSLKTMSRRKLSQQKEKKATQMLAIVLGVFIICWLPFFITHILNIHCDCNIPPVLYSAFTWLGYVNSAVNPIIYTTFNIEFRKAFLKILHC

[21] = molecular target: D(2) dopamine receptor (Rattus norvegicus) (UniProt P61169); assay: as §2; type: tissue-based; procedure, shortened: as §3
Chain of D(2) dopamine receptor (Rattus norvegicus) (P61169 whole entry): as the sequence (P61169 whole entry) above

[22] = molecular target: D(2) dopamine receptor (Bos taurus) (UniProt P20288); assay: as §8; type: tissue-based; procedure, shortened: as §1
[23] = molecular target: D(2) dopamine receptor (Rattus norvegicus) (UniProt P61169); assay: Inhibitory activity against Dopamine receptor D2 in rat corpus striatum using [3H]apomorphine as radioligand; type: tissue-based; procedure, shortened: as §3
[24] = test system: Rattus norvegicus; assay: Effect on homovanillic acid concentration in whole rat brain when 10 mg/kg was administered intraperitoneally; type: functional; conditions: route intraperitoneal
Procedure, shortened: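 Rats dosed ip at 10 mg/kg. Whole brain was assayed for HVA, with dopamine and DOPAC measured alongside, by liquid chromatography with electrochemical detection. Levels are in nmol/g and expressed as % change from control. Values are mean ± standard error for five rats per group. Significance versus control was taken at P<0.05.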

[25] = test system: Rattus norvegicus; assay: Effect on serum corticosterone level in whole rat brain when 10 mg/kg was administered intraperitoneally; type: functional; conditions: route intraperitoneal
Procedure, shortened: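 Rats dosed ip at 10 mg/kg. Serum corticosterone was determined spectrofluorometrically and reported in µg/100 mL, as % change from vehicle. Values are mean ± standard error for five rats per group. Significance versus control was taken at P<0.05.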

T1 sequence (P20288 whole entry): as the sequence (P20288 whole entry) above

IC50 [1]	IC50 [2]	Structure (SMILES)	Inhibition [3]	Turnover [4]	Turnover [5]	Turnover [6]	Turnover [7]	Turnover [8]	further results
1060 nM	140 nM	CCCN(CCc1ccccc1)C1CCc2n[nH]cc2C1 (centres undefined)	87%	0.4 nmol/g	17.5 µg/100 mL	1.4 ng/mL	4.41 nmol/g	0.23 nmol/g	
> 10000 nM	> 10000 nM	CCCCNC1CCc2[nH]ncc2C1 (centres undefined)							
> 1000 nM		CCCNC1CCc2nc(N)sc2C1 (centres undefined)	78%	0.35 nmol/g	54 µg/100 mL	3.7 ng/mL	5.08 nmol/g		Turnover [9]: 0.15 nmol/g
11600 nM	610 nM	CCNC1CCc2n[nH]cc2C1 (centres undefined)	91%	0.55 nmol/g	16.6 µg/100 mL	1.6 ng/mL	6.39 nmol/g	0.4 nmol/g	
> 10000 nM		c1ccc(CCNC2CCc3n[nH]cc3C2)cc1 (centres undefined)		0.51 nmol/g	7.7 µg/100 mL	6 ng/mL	3.65 nmol/g	0.34 nmol/g	inhibition [10]: inactive
15200 nM	65 nM	CCCNC1CCc2n[nH]cc2C1 (centres undefined)	78%	0.51 nmol/g	31.7 µg/100 mL	2.4 ng/mL		0.51 nmol/g	Accumulation [11]: 25.2 nM/g; Accumulation [12]: 23.1 nM/g; Accumulation [13]: 12.1 nM/g; Accumulation [14]: 16.9 nM/g; Accumulation [15]: 24.8 nM/g; Turnover [16]: 4.86 nmol/g
		CCCCN(CCC)C1CCc2n[nH]cc2C1 (centres undefined)		0.39 nmol/g	38.6 ng/mL	1.9 ng/mL	4.94 nmol/g		IC50 [17]: 10000 nM; IC50 [18]: 330 nM; inhibition in vivo at 5 mg/kg [19]: 83%
		CCCN[C@@H]1Cc2c[nH]nc2C[C@H]1CCCO	46%			4.4 ng/mL			Displacement [20]: 10%; Displacement [21]: 45%
1410 nM	160 nM	CCCN(CCc1cccs1)C1CCc2n[nH]cc2C1 (centres undefined)	73%	0.43 nmol/g	17.3 µg/100 mL	2.8 ng/mL	4.78 nmol/g	0.24 nmol/g	
		CCCN[C@@H]1Cc2c[nH]nc2C[C@H]1CCCOC	44%			4.6 ng/mL			Displacement [20]: 12%; Displacement [21]: 50%
3990 nM	310 nM	CCCN(CCCSC)C1CCc2n[nH]cc2C1 (centres undefined)	90%	0.28 nmol/g	48 µg/100 mL	1.1 ng/mL	4.92 nmol/g	0.16 nmol/g	
		CCCN[C@@H]1Cc2c[nH]nc2C[C@H]1CCCSC				7.8 ng/mL			Displacement [20]: 10%; Displacement [21]: 45%; inhibition [10]: inactive
		CCCN[C@@H]1Cc2c[nH]nc2C[C@H]1CCC				5.1 ng/mL			Displacement [22]: 9%; Displacement [23]: 41%
> 10000 nM	9160 nM	c1csc(CCNC2CCc3n[nH]cc3C2)c1 (centres undefined)		0.49 nmol/g	5.5 µg/100 mL	7.9 ng/mL	3.47 nmol/g	0.38 nmol/g	inhibition [10]: inactive
		CCCN1C[C@H](CSC)C[C@@H]2c3cccc4[nH]cc(c34)C[C@H]21 [PERGOLIDE]	88%	0.53 nmol/g		2 ng/mL	6.42 nmol/g		Turnover [24]: 0.32 nmol/g; Turnover [25]: 54 µg/100 mL
		CCCCNC1CCc2n[nH]cc2C1 (centres undefined)		0.53 nmol/g	5.8 µg/100 mL	13.4 ng/mL	3.9 nmol/g	0.36 nmol/g	inhibition [10]: inactive
		CCCN(C)C1CCc2n[nH]cc2C1 (centres undefined)		0.43 nmol/g	41 µg/100 mL	2 ng/mL	5.16 nmol/g		IC50 [17]: 8330 nM; IC50 [18]: 1230 nM; inhibition in vivo at 5 mg/kg [19]: 82%; Turnover [24]: 0.22 nmol/g
> 10000 nM	2030 nM	CSCCCNC1CCc2n[nH]cc2C1 (centres undefined)		0.49 nmol/g	3.8 µg/100 mL	9.9 ng/mL	3.91 nmol/g	0.27 nmol/g	inhibition [10]: inactive

— ChEMBL document CHEMBL1124655, “Substituted 5-amino-4,5,6,7-tetrahydroindazoles as partial ergoline structures with dopaminergic activity” (J Med Chem, 1989)
